Drawing on ChEMBL document CHEMBL1152328, “Alstiphyllanines A-D, indole alkaloids from Alstonia macrophylla” (J Nat Prod, 2009), this text covers Activity and IC50 for four compounds.

The subject of one experiment is Aorta. Kind of experiment: Vasodilation activity in Wistar rat endothelium-intact thoracic aortic ring assessed as inhibition of phenylepinephrine-induced contraction at 30 uM. Type of experiment: functional. Also on record: scale not given: the % may be the effect or the level left.
Another experiment has as its system HeLa. Kind of experiment: Cytotoxicity against human HeLa cells. Type of experiment: cell-based.
For a further experiment, the system named is Plasmodium falciparum. Kind of experiment: Antiplasmodial activity against Plasmodium falciparum 3D7 infected human erythrocytes by Giemsa staining. Type of experiment: functional, organism-based. The procedure, abridged: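 Human malaria parasites were kept in culture, and the test samples were made up as DMSO stock solutions before assay.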

What is called IC50 is the concentration that gives 50% inhibition.

The structures appear in SMILES notation. ≈ marks a conversion by molar mass, not a printed value. A value given as a limit tells only on which side of the number the result lay.

For `C/C=C1/CN2[C@@H]3C[C@@]45c6cc(OC)ccc6N(C)[C@]4(O3)[C@@H]2C[C@@H]1[C@@]5(COC(=O)c1cc(OC)c(OC)c(OC)c1)C(=O)OC` [ALSTIPHYLLANINE D], the Activity with Aorta is 42%. Also, the concentration for half-maximal inhibition (IC50) with HeLa was more than 25 µg/mL; in the experiment on Plasmodium falciparum it was 2.75 µg/mL (≈ 4.53 µM).

Regarding `C/C=C1/C[N+]2(C)[C@@H]3C[C@@]45c6cc(OC)ccc6N(C)[C@]4(O3)[C@@H]2C[C@@H]1[C@@]5(COC(=O)c1ccc(OC)c(OC)c1)C(=O)OC` (some centres not stated) [ALSTIPHYLLANINE B], the Activity in the experiment on Aorta was determined as 35%. In addition, the IC50 is more than 25 µg/mL in the experiment with HeLa and 0.34 µg/mL in the experiment with Plasmodium falciparum.

For `C/C=C1\C[N+]2([O-])[C@H]3C[C@@H]1[C@]1(C(=O)OC)[C@@H](OC(C)=O)[C@]4(C[C@@H]12)c1ccccc1N(C)[C@H]34` [ALSTIPHYLLANINE A], in the experiment with Aorta, the Activity is on record as 70%. Moreover, the half-maximal inhibitory concentration (IC50) was more than 25 µg/mL in the experiment on HeLa and 6.85 µg/mL (≈ 16.1 µM) in the experiment with Plasmodium falciparum.

For `C/C=C1/C[N+]2(C)[C@@H]3C[C@@]45c6cc(OC)ccc6N(C)[C@]4(O3)[C@@H]2C[C@@H]1[C@@]5(COC(=O)c1cc(OC)c(OC)c(OC)c1)C(=O)OC` (some centres not stated) [ALSTIPHYLLANINE C], the Activity with Aorta is recorded as 40%. Moreover, the IC50 is more than 25 µg/mL with HeLa and 6.2 µg/mL with Plasmodium falciparum.
